# Data: ChEMBL document CHEMBL4825764, “Flavonoid Monomers as Potent, Nontoxic, and Selective Modulators of the Breast Cancer Resistance Protein (ABCG2)” (J Med Chem, 2021)
# The source made the active and inactive calls. The rule behind the calls is not given here.
# How the values were obtained:
# HEK293 = assay: Effect on BCRP protein expression in human HEK293/R2 cells at 1 to 3 uM after 24 hrs by flow cytometric analysis; format: functional, cell-based; conditions: dose 1-3 µM
# Outline: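 HEK293/R2 and HEK293/pcDNA3.1 cells were exposed to 0, 1 or 3 μM compound for 24 hr, with 0.1–0.3% DMSO as solvent control. Cells were trypsinized and stained with FITC anti-human BCRP for 45 min at 4 °C, with an IgG2b-FITC isotype control. Surface signal was read by flow cytometry on FL1 over 50,000 events.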
# Homo sapiens [1] = organism: Homo sapiens; assay: Selectivity index, ratio of EC50 for inhibition of MRP1 (unknown origin) expressed in 2008/MRP1 cells assessed as reversal of mitoxantrone resistance to EC50 for inhibition of BCRP (unknown origin) expressed in HEK293/R2 cells assessed as reversal of mitoxantrone resistance; format: cell-based
# Outline: (§1)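 Selectivity index is the EC50 in 2008/MRP1 or LCC6MDR divided by the EC50 in HEK293/R2. All three lines were measured by 5-day mitoxantrone co-incubation with modulator, with MTS/PMS read-out at 490 nm.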
# BCRP (ABCG2) = molecular target: T1, BCRP (ABCG2) (Homo sapiens, UniProt Q9UNQ0); assay: Inhibition of BCRP (unknown origin) expressed in HEK293/R2 cells assessed as conformational change by measuring increase in 5D3 shift at 1 uM preincubated for 15 mins followed by FITC mouse antihuman BCRP antibody addition measured after 30 mins by flow cytometry analysis; format: cell-based; conditions: HEK293/R2 cells expressing BCRP, time 45 min
# T1 sequence (Q9UNQ0 whole entry): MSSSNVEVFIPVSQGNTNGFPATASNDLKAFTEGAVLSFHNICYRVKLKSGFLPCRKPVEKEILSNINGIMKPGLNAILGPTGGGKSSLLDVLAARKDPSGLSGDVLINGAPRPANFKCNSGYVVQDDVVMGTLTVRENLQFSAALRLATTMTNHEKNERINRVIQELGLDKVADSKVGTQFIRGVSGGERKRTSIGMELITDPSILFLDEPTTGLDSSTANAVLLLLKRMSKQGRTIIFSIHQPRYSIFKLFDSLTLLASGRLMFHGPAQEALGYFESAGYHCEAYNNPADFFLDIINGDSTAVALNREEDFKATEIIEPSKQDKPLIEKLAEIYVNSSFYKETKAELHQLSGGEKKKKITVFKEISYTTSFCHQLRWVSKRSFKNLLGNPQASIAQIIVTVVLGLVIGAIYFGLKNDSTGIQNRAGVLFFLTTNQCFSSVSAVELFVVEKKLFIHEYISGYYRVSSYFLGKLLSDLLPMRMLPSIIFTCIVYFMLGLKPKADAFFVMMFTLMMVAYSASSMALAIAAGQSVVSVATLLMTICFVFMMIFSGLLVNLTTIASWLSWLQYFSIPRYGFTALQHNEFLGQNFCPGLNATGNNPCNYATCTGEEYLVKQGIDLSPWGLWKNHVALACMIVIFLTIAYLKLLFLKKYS
# Outline: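 5 × 10^5 HEK293/R2 cells in FACS buffer were shaken 15 min at 37 °C with 1 μM compound. FITC 5D3 anti-BCRP was then added for 30 min at 37 °C and fluorescence read by flow cytometry on FL1. Compound-only background was subtracted and the untreated DMSO shift removed. Result is % of the 1 μM Ko143-induced shift.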
# Homo sapiens [2] = organism: Homo sapiens; assay: Selectivity index, ratio of EC50 for inhibition of P-gp (unknown origin) expressed in LCC6MDR cells assessed as reversal of paclitaxel resistance to EC50 for inhibition of BCRP (unknown origin) transfected in HEK293/R2 cells assessed as reversal of topotecan resistance; format: cell-based
# Outline: (§2)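 Selectivity index is the EC50 against the other transporter's line divided by the EC50 in the BCRP line. All values come from 5-day MTS reversal assays. These use topotecan in HEK293/R2 (0–2000 nM) or MCF7-MX100 (0–100 μM), doxorubicin in 2008/MRP1, and paclitaxel in LCC6MDR, each with modulator at 0–1000 nM.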
# L929 = assay: Cytotoxicity against mouse L929 cells assessed as reduction in cell viability; format: cell-based
# [3] = molecular target: T2, Broad substrate specificity ATP-binding cassette transporter ABCG2 (Homo sapiens, UniProt Q9UNQ0); assay: Inhibition of BCRP (unknown origin) expressed in human HEK293/R2 cells assessed as increase in intracellular mitoxantrone accumulation by measuring fold change at 1 uM after 2 hrs in presence of mitoxantrone by flow cytometry analysis relative to control; format: cell-based; conditions: hek293/r2, 2 h
# T2 sequence (Q9UNQ0 whole entry): T1 sequence (Q9UNQ0 whole entry)
# Outline: (§3)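 5 × 10^5 HEK293/pcDNA3.1 or HEK293/R2 cells in 1 mL were incubated 2 hr at 37 °C with 50 μM topotecan or 5 μM mitoxantrone plus 1 or 2 μM modulator, with DMSO as the vehicle control. Cells were washed in cold PBS and resuspended in FACS buffer. Flow cytometry read FL1 (topotecan) or FL4 (mitoxantrone) over 50,000 events, normalized to wild-type cells.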
# [4] = molecular target: T2, Broad substrate specificity ATP-binding cassette transporter ABCG2; assay: Inhibition of BCRP (unknown origin) expressed in HEK293/R2 cells assessed as fold increase in mitoxantrone accumulation at 1 uM after 4 days by flow cytometry analysis; format: cell-based; conditions: hek293/r2, 96 h, time 4 day
# Outline: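 HEK293/R2 cells were treated 4 days at 37 °C with 1 μM modulator or 0.1% DMSO, washed, then given the mitoxantrone accumulation assay with flow cytometry read-out. Data are relative to DMSO, N = 5 independent experiments.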
# [5] = molecular target: T2, Broad substrate specificity ATP-binding cassette transporter ABCG2; assay: Inhibition of BCRP (unknown origin) expressed in wild type HEK293/pcDNA3.1 cells assessed as increase in intracellular topotecan accumulation at 1 to 2 uM after 2 hrs in presence of topotecan by flow cytometry analysis relative to control; format: cell-based; conditions: hek293, 2 h, dose 1-2 µM; outline: as §3
# Homo sapiens [6] = organism: Homo sapiens; assay: Selectivity index, ratio of EC50 for inhibition of P-gp (unknown origin) expressed in LCC6MDR cells assessed as reversal of mitoxantrone resistance to EC50 for inhibition of BCRP (unknown origin) expressed in HEK293/R2 cells assessed as reversal of mitoxantrone resistance; format: cell-based; outline: as §1
# [7] = molecular target: T2, Broad substrate specificity ATP-binding cassette transporter ABCG2; assay: Inhibition of BCRP (unknown origin) expressed in human HEK293/R2 cells assessed as increase in intracellular mitoxantrone accumulation by measuring fold change at 2 uM after 2 hrs in presence of mitoxantrone by flow cytometry analysis relative to control; format: cell-based; conditions: hek293/r2, 2 h; outline: as §3
# 2008 = assay: Selectivity index, ratio of EC50 for inhibition of MRP1 (unknown origin) expressed in 2008/MRP1 cells assessed as reversal of doxorubicin resistance to Inhibition of BCRP (unknown origin) expressed in MCF7/MX100 cells assessed as reversal of topotecan resistance; format: cell-based; conditions: Homo sapiens; outline: as §2
# [8] = molecular target: T2, Broad substrate specificity ATP-binding cassette transporter ABCG2; assay: Inhibition of BCRP (unknown origin) expressed in wild type HEK293/pcDNA3.1 cells assessed as increase in intracellular mitoxantrone accumulation at 1 to 2 uM after 2 hrs in presence of mitoxantrone by flow cytometry analysis relative to control; format: cell-based; conditions: hek293, 2 h, dose 1-2 µM; outline: as §3
# Homo sapiens [9] = organism: Homo sapiens; assay: Selectivity index, ratio of EC50 for inhibition of MRP1 (unknown origin) expressed in 2008/MRP1 cells assessed as reversal of doxorubicin resistance to EC50 for inhibition of BCRP (unknown origin) transfected in HEK293/R2 cells assessed as reversal of topotecan resistance; format: cell-based; outline: as §2
smiles,measurement,setting,value
COC(=O)c1cccc(COc2c(-c3ccc(OCCCCc4cn(Cc5ccccc5)nn4)cc3)oc3ccccc3c2=O)c1,Activity,HEK293,inactive
same,Ratio EC50,Homo sapiens [1],68
same,"inhibition at 0.5 h, 1 µM",BCRP (ABCG2),100%
same,Ratio EC50,Homo sapiens [2],96
same,IC50,L929,> 100 µM
same,fold change (FC),[3],5.9
same,fold change (FC),[4],3.8
same,inhibition (INH),[5],Not Active
same,Ratio EC50,Homo sapiens [6],52
same,fold change (FC),[7],5.7
same,Ratio EC50,2008,167
same,inhibition (INH),[8],Not Active
same,Ratio EC50,Homo sapiens [9],143
